For test [1], the target named is Sphingosine kinase 1 (Homo sapiens) (UniProt Q9NYA1). As to the kind of experiment: Inhibition of N-terminal GST-fused sphingosine kinase 1 (1-384) expressed in baculovirus expression system assessed as inhibition of sphingosine phosphorylation after 1 hr by off-chip mobility shift assay. The settings on record: concentration not given here. Set-up: concentration or dose not given beside the values. The gist of the method: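 GST-fusion enzyme purified on glutathione sepharose. Compound series in DMSO diluted fourfold into 20 mM HEPES pH 7.5, 0.01% Triton X-100, 2 mM DTT. Reaction: 1 μM sphingosine, 25 μM ATP, 5 mM MgCl2, 1 h at room temperature (n = 4). Substrate and product separated electrophoretically; P/(P+S) ratio against no-enzyme and no-inhibitor controls; IC50 from concentration series.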

In test [2] the target is T1, Sphingosine kinase 2 (Homo sapiens) (UniProt Q9NRA0).
T1 sequence (whole entry): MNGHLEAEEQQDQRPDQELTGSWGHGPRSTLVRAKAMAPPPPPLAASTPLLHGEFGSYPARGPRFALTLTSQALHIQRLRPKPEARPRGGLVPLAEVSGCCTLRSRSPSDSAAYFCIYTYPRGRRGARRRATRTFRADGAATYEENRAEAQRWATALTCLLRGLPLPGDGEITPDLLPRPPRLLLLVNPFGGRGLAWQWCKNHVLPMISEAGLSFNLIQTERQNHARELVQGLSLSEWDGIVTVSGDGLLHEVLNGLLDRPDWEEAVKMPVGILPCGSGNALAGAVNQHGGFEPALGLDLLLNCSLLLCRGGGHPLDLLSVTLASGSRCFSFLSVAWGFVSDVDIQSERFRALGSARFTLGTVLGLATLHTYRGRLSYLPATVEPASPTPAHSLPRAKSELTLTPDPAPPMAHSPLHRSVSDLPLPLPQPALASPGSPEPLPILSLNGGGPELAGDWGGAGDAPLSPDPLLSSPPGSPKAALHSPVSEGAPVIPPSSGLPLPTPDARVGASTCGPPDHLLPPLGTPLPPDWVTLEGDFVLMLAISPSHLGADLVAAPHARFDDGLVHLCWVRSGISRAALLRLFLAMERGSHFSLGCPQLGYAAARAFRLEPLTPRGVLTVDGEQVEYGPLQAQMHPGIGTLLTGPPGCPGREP
Description: Inhibition of N-terminal GST-fused sphingosine kinase 2 (1-618) expressed in baculovirus expression system assessed as inhibition of sphingosine phosphorylation after 1 hr by off-chip mobility shift assay. More on the design: concentration or dose not given beside the values. Conditions: concentration not given here. The gist of the method:
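Glutathione-sepharose-purified GST fusion tested over a concentration series (DMSO stock diluted fourfold in 20 mM HEPES pH 7.5, 0.01% Triton X-100, 2 mM DTT). Reaction: 1 μM sphingosine, 600 μM ATP, 5 mM MgCl2, 1 h at room temperature, n = 4. Electrophoretic P/(P+S) read-out normalized to controls; IC50 fitted.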

Test [3] deals with Protein kinase C gamma type (Homo sapiens) (UniProt P05129). Description: Inhibition of N-terminal GST-fused PKCgamma (1-697) expressed in baculovirus expression system at 30 uM after 1 hr by off-chip mobility shift assay relative to control. The gist of the method: (§1)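 Enzymes purified by glutathione sepharose. DMSO compound stock diluted fourfold into 20 mM HEPES pH 7.5, 0.01% Triton X-100, 2 mM DTT, with phosphatidylserine (50 μg/mL), diacylglycerol (5 μg/mL) and 50 μM CaCl2. Reaction: 1 μM PKCθ substrate peptide (N-FL), 25 μM ATP, 5 mM MgCl2, 1 h at room temperature (n = 2). Read-out is electrophoretic P/(P+S) ratio, normalized to no-enzyme and no-inhibitor controls.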

Test [4] concerns the target Protein kinase C delta type (Homo sapiens) (UniProt Q05655). Description: Inhibition of N-terminal GST-fused PKCdelta (1-676) expressed in baculovirus expression system at 30 uM after 1 hr by off-chip mobility shift assay relative to control. The gist of the method: (§2)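 Lipid-activated reactions (phosphatidylserine 50 μg/mL, diacylglycerol 5 μg/mL), no CaCl2. Buffer is 20 mM HEPES pH 7.5, 0.01% Triton X-100, 2 mM DTT, with 1 μM N-FL PKCθ substrate peptide, 10 μM ATP and 5 mM MgCl2. Incubated 1 h at room temperature, n = 2. Product ratio P/(P+S) from electrophoretic peak heights, scaled between no-enzyme (100%) and no-inhibitor (0%) controls.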

Test [5] addresses T2, Protein kinase C epsilon type (Homo sapiens) (UniProt Q02156).
T2 sequence (whole entry): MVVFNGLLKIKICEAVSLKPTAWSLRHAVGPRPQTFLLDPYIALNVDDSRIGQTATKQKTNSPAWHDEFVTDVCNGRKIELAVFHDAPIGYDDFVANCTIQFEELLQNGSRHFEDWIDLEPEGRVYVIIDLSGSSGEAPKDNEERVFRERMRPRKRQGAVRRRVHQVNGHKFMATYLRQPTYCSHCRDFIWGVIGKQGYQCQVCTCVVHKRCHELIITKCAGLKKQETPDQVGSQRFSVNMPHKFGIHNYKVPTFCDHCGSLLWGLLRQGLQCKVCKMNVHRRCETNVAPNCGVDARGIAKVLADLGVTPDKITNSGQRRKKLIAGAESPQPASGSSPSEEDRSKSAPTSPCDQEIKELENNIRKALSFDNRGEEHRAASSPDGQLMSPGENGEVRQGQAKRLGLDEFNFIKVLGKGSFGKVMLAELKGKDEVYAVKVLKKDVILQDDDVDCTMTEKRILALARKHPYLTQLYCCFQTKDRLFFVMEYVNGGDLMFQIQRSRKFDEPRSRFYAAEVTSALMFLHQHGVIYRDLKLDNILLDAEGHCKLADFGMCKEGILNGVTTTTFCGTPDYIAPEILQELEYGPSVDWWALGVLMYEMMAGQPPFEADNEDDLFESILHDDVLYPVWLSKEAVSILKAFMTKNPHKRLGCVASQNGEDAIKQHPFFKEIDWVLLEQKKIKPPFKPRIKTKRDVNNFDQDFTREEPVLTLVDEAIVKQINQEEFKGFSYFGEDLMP
Description: Inhibition of N-terminal GST-fused PKCepsilon (1-737) expressed in baculovirus expression system at 30 uM after 1 hr by off-chip mobility shift assay relative to control. Put shortly:
as §2

The target in test [6] is Protein kinase C eta type (Homo sapiens) (UniProt P24723). As to the kind of experiment: Inhibition of N-terminal GST-fused PKCeta (1-683) expressed in baculovirus expression system at 30 uM after 1 hr by off-chip mobility shift assay relative to control. Put shortly:
(§3)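 Buffer is HEPES pH 7.5 (20 mM), 0.01% Triton X-100, 2 mM DTT, with phosphatidylserine (50 μg/mL) and diacylglycerol (5 μg/mL) but no CaCl2. Reaction: 1 μM PKCθ substrate (N-FL), 25 μM ATP, 5 mM MgCl2, 1 h at room temperature, n = 2. Read-out is electrophoretic separation, P/(P+S) ratio, controls as 0% and 100% inhibition.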

Test [7] concerns the target Protein kinase C theta type (Homo sapiens) (UniProt Q04759). Description: Inhibition of N-terminal GST-fused PKCtheta (1-706) expressed in baculovirus expression system at 30 uM after 1 hr by off-chip mobility shift assay relative to control. Put shortly: as §3
In test [8] the target is T3, Protein kinase C zeta type (Homo sapiens) (UniProt Q05513).
T3 sequence (whole entry): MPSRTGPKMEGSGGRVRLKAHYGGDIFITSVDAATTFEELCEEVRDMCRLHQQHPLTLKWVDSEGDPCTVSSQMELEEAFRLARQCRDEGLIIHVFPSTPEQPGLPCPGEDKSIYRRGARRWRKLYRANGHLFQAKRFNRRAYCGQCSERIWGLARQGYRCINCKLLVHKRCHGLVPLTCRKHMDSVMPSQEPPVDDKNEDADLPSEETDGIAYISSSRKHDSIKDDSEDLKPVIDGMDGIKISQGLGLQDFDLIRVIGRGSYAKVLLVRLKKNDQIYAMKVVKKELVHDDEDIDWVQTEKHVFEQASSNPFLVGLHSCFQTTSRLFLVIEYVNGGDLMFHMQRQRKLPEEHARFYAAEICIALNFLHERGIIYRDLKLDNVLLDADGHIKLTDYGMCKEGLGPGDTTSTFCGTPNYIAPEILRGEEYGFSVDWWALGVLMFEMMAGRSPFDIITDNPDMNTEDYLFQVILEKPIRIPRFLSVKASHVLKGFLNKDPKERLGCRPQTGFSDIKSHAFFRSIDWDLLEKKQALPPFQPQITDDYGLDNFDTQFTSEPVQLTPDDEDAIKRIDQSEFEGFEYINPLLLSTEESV
Description: Inhibition of N-terminal GST-fused PKCzeta (1-592) expressed in baculovirus expression system at 30 uM after 1 hr by off-chip mobility shift assay relative to control. Put shortly: (§4)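 No lipid cofactors and no calcium. Reaction buffer is 20 mM HEPES pH 7.5, 0.01% Triton X-100, 2 mM DTT, with 1 μM PKCθ substrate peptide (N-FL), 5 μM ATP and 5 mM MgCl2. Incubated 1 h at room temperature (n = 2). Electrophoretic mobility shift read-out of P/(P+S); normalized to no-enzyme and no-inhibitor controls.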

In test [9] the target is Protein kinase C alpha type (Homo sapiens) (UniProt P17252). As to the kind of experiment: Inhibition of N-terminal GST-fused PKCalpha (1-672) expressed in baculovirus expression system at 30 uM after 1 hr by off-chip mobility shift assay relative to control. Put shortly: as §1
Test [10] concerns the target Protein kinase C beta type (Homo sapiens) (UniProt P05771). As to the kind of experiment: Inhibition of N-terminal GST-fused PKCbeta1 (1-671) expressed in baculovirus expression system at 30 uM after 1 hr by off-chip mobility shift assay relative to control. The gist of the method:
as §1

The target is the same in test [11]. As to the kind of experiment: Inhibition of N-terminal GST-fused PKCbeta2 (1-673) expressed in baculovirus expression system at 30 uM after 1 hr by off-chip mobility shift assay relative to control. Put shortly:
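Same buffer as the other conventional PKCs (20 mM HEPES pH 7.5, 0.01% Triton X-100, 2 mM DTT), with phosphatidylserine 50 μg/mL, diacylglycerol 5 μg/mL and 50 μM CaCl2. Reaction: 1 μM PKCθ substrate peptide (N-FL), 10 μM ATP, 5 mM MgCl2, 1 h at room temperature, duplicate. Substrate and product separated electrophoretically; inhibition from P/(P+S) versus no-enzyme and no-inhibitor controls.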

Test [12] has as its target Protein kinase C iota type (Homo sapiens) (UniProt P41743). Description: Inhibition of N-terminal GST-fused PKClota (1-587) expressed in baculovirus expression system at 30 uM after 1 hr by off-chip mobility shift assay relative to control.
Test [13] has as its target T3, Protein kinase C zeta type (Homo sapiens). As to the kind of experiment: Inhibition of N-terminal GST-fused PKCzeta (1-592) expressed in baculovirus expression system at 3 uM after 1 hr by off-chip mobility shift assay relative to control. The gist of the method: as §4
The target of test [14] is Protein kinase C iota type (Homo sapiens) (UniProt P41743). Description: Inhibition of N-terminal GST-fused PKClota (1-587) expressed in baculovirus expression system at 3 uM after 1 hr by off-chip mobility shift assay relative to control.

SMILES strings stand for the structures.

As usually defined, the inhibition is how much of the control response was suppressed.

Chain of Protein kinase C theta type (Homo sapiens) (Q04759 whole entry, looked up, the tested form may be a part): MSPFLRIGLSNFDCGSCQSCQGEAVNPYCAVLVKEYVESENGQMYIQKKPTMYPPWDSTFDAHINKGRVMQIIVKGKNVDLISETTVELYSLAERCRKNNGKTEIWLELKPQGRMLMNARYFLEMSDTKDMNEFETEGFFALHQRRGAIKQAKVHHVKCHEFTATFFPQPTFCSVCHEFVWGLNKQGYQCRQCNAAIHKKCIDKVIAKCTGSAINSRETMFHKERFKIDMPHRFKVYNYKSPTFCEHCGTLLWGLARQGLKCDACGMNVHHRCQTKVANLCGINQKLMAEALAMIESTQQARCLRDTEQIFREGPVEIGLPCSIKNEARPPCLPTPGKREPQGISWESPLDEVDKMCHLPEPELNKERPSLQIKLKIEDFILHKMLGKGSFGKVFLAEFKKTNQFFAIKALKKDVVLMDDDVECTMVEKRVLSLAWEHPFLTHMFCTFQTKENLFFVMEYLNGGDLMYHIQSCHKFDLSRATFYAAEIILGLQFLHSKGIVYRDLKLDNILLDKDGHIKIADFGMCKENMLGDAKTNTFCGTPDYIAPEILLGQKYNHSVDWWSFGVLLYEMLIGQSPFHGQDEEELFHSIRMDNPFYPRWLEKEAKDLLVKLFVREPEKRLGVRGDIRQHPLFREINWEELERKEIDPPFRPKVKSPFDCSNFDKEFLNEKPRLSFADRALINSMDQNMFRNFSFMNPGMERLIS
Chain of Protein kinase C delta type (Homo sapiens) (Q05655 whole entry, looked up, the tested form may be a part): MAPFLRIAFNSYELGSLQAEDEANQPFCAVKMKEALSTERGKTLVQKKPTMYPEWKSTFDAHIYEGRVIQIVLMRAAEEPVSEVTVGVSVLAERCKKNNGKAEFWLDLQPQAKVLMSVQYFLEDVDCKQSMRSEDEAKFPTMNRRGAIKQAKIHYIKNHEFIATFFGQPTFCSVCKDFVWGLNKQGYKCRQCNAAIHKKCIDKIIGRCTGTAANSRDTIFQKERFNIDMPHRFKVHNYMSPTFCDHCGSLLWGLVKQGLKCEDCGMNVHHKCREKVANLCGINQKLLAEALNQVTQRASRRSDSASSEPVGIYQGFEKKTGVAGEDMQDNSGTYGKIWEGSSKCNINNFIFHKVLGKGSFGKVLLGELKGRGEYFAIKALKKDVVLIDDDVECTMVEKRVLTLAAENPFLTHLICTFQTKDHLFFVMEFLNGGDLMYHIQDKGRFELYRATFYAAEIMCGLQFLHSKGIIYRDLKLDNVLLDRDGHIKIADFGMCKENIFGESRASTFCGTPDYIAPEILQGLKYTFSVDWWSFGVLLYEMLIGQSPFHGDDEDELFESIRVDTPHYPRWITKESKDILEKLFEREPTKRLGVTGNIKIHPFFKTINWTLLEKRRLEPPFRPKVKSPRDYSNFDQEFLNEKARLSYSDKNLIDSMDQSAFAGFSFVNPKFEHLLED
Chain of Sphingosine kinase 1 (Homo sapiens) (Q9NYA1 whole entry, the tested form may be a part): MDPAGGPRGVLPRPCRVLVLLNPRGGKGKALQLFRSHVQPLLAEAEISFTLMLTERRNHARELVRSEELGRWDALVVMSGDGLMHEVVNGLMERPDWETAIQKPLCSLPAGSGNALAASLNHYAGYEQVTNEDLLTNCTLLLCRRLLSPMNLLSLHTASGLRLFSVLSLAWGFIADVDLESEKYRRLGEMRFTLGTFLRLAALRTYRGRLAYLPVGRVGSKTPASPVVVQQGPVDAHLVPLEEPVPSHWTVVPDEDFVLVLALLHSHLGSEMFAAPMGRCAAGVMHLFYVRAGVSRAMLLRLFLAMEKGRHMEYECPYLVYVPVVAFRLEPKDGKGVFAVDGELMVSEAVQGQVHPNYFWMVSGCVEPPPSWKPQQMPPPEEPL
Chain of Protein kinase C beta type (Homo sapiens) (P05771 2-671 limits assumed): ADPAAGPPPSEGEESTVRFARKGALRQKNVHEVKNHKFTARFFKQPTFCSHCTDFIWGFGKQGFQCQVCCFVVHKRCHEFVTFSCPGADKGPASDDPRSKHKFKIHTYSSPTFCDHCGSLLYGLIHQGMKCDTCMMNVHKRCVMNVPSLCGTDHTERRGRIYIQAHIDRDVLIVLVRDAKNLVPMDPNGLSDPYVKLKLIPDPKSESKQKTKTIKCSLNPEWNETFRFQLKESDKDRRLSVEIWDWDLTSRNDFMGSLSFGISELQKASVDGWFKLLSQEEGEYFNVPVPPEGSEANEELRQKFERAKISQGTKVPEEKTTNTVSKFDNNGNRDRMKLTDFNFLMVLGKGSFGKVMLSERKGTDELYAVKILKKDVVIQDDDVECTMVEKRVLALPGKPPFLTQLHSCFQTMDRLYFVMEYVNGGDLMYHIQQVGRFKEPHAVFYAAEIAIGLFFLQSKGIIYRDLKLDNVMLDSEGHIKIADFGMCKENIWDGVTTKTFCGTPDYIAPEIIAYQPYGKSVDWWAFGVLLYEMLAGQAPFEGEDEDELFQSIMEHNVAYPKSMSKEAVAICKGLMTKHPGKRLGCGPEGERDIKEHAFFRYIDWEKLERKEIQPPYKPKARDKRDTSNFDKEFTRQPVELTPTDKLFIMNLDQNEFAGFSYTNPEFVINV
Chain of Protein kinase C eta type (Homo sapiens) (P24723 whole entry, the tested form may be a part): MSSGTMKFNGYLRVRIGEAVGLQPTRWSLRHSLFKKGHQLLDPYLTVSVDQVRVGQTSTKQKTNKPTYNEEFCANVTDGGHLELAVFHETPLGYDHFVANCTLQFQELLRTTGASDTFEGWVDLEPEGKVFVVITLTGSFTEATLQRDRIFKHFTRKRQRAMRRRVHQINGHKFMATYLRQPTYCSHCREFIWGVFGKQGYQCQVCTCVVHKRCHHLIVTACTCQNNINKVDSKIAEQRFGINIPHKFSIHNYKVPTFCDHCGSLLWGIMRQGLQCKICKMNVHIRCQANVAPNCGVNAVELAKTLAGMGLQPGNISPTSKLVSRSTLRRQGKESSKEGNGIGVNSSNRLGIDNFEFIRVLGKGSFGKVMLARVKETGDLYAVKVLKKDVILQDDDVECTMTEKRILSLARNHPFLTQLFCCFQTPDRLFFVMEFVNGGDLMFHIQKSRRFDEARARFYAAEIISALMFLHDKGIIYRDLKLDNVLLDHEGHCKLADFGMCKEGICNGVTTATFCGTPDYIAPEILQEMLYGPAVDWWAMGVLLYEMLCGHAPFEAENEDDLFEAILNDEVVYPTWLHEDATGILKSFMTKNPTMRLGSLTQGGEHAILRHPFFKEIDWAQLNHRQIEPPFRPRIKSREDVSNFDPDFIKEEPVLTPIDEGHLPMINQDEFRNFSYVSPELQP

In the case of `CCCCCCCCCCCCCC[C@H]1OC[C@@H](N)[C@H]1O`, the inhibition in test [1] and in test [2] was 50% each time.

With `CCCCCCCCCCCCC/C=C/[C@@H](O)[C@H](CO)N(C)C`, the inhibition in [3] came out at 49.2%; in [4], 83.9%; in test [5], 40.4%; in [6], 43.8%; in test [7], 47.1%; in test [8], 99.1%. Also, the inhibition in test [1] came out at 50%; in [2] it was 50%; in test [9], 35%; in test [10] it was 68.5%; in test [11], 44.3%; in test [12] it was 100%.

With `CCCCCCCCCCCCCC[C@@H]1OC[C@H](N)[C@H]1O`, the inhibition in [1] and in test [2] was 50% each time.

Regarding `CCCCCCCCCCCCCC[C@@H]1OC[C@@H](N)[C@H]1O`, the inhibition in test [1] and in [2] was 50% throughout.

For `CCCCCCCCCCCCCC[C@@H]1OC[C@H](N)[C@@H]1O`, the inhibition was found to be 48.6% in test [3]; 69.6% in test [4]; 37.4% in test [5]; 56.6% in test [6]; 39.8% in test [7]; 100% in test [8]. The inhibition in test [13] is 50%; in test [1], 4.6%; in test [2], 6.6%; in test [9], 32.7%; in test [10], 48.5%; in test [11], 27.9%. For the same compound, the figures for the inhibition in [14] and in [12] were 50% and 98.5%, respectively.

On to `CCCCCCCCCCCCCC[C@H]1OC[C@H](N)[C@H]1O`, for which the inhibition in test [1] and in test [2] was 50% in each case.

In the case of `CCCCCCCCCCCCCC[C@H]1OC[C@@H](N)[C@@H]1O`, the inhibition turned out to be 47.6% in test [3]; 96.2% in test [4]; 26.3% in test [5]; 55.4% in [6]; 51.2% in [7]; 99.5% in test [8]. Further, the inhibition in test [13] is 50%; in [1], 0.59%; in test [2] it was 1.8%; in test [9], 34%; in test [10], 79.2%; in test [11], 43.9%. In addition, the results for the inhibition in test [14] and in test [12] were 50% and 99.9%, respectively.

`CCCCCCCCCCCCCC[C@@H]1OC[C@@H](N)[C@@H]1O`: the inhibition in test [3] was determined as 48.5%; in [4], 67.5%; in test [5] it was 29.2%; in test [6], 47%; in test [7] it was 37.1%; in test [8], 99.8%. In addition, the inhibition in test [13] worked out at 50%; in [1], 0.94%; in test [2] it was 0.48%; in test [9] it was 33.1%; in [10] it was 45.1%; in test [11], 22.9%. The values for the inhibition in test [14] and in test [12] were 50% and 94.8%, respectively.

Turning to `CCCCCCCCCCCCCC[C@H]1OC[C@H](N)[C@@H]1O`, the inhibition in [1] and in test [2] was 50% in each case.

For the origin of these results see ChEMBL document CHEMBL1817577, “Pachastrissamine (jaspine B) and its stereoisomers inhibit sphingosine kinases and atypical protein kinase C” (Bioorg Med Chem, 2011).
